Measured values reported in ChEMBL document CHEMBL3351394 (J Med Chem, 2014).

Experiments:
[1] = biological target: T1, Bile acid receptor (Homo sapiens) (UniProt Q96RI1); assay: Agonist activity at FXR in human HepG2 cells assessed as induction of SHP mrNA expression at 3 uM by quantitative PCR method; format: cell-based
T1 sequence (whole entry): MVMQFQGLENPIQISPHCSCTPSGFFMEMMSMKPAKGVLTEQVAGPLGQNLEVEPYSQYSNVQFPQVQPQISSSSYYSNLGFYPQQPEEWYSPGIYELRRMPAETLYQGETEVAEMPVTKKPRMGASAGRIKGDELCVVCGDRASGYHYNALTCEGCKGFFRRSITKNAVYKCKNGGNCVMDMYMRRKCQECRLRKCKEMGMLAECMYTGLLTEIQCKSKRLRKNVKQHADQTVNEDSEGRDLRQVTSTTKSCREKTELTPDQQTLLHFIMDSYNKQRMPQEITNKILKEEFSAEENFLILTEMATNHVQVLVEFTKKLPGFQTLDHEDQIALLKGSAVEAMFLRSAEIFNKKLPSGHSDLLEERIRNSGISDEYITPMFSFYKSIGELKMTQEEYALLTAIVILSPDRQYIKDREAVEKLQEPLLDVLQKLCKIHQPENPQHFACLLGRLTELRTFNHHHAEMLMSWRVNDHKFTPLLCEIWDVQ
Outline: (§1)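 HepG2 cells were seeded at 2 × 10⁶ per well. After 24 h they were switched to MEM with 1% charcoal-stripped FCS, and 24 h later dosed with compound (0.1, 0.3, 1, 3, 10 μM; 0.1% DMSO final) for 24 h. Total RNA was reverse transcribed and analysed by qPCR, GAPDH-normalized, ΔΔCt method. Samples were run in duplicate in ≥4 independent experiments.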

[2] = biological target: T1, Bile acid receptor (Homo sapiens); assay: Agonist activity at FXR in human HepG2 cells assessed as induction of BSEP mrNA expression at 0.3 uM by quantitative PCR method; format: cell-based; outline: as §1
HeLa = assay: Cytotoxicity against human HeLa cells assessed as compound concentration causing reduction in cell viability by reporter gene assay; format: cell-based
[3] = biological target: T1, Bile acid receptor (Homo sapiens); assay: Agonist activity at FXR in human HepG2 cells assessed as induction of SHP mrNA expression at 0.1 uM by quantitative PCR method; format: cell-based; outline: as §1
[4] = biological target: T1, Bile acid receptor (Homo sapiens); assay: Agonist activity at FXR in human HepG2 cells assessed as induction of OSTalpha mrNA expression at 10 uM by quantitative PCR method; format: cell-based; outline: as §1
[5] = biological target: T1, Bile acid receptor (Homo sapiens); assay: Agonist activity at FXR in human HepG2 cells assessed as induction of CYP7A1 mrNA expression at 0.3 uM by quantitative PCR method; format: cell-based; outline: as §1
[6] = biological target: T1, Bile acid receptor (Homo sapiens); assay: Agonist activity at FXR in human HepG2 cells assessed as induction of CYP7A1 mrNA expression at 1 uM by quantitative PCR method; format: cell-based; outline: as §1
[7] = biological target: T1, Bile acid receptor (Homo sapiens); assay: Agonist activity at FXR in human HepG2 cells assessed as induction of SHP mrNA expression at 10 uM by quantitative PCR method; format: cell-based; outline: as §1
[8] = biological target: T1, Bile acid receptor (Homo sapiens); assay: Agonist activity at FXR in human HepG2 cells assessed as induction of OSTalpha mrNA expression at 3 uM by quantitative PCR method; format: cell-based; outline: as §1
[9] = biological target: T1, Bile acid receptor (Homo sapiens); assay: Agonist activity at FXR in human HepG2 cells assessed as induction of OSTalpha mrNA expression at 0.1 uM by quantitative PCR method; format: cell-based; outline: as §1
HepG2 = assay: Cytotoxicity against human HepG2 cells assessed as compound concentration causing reduction in cell viability by WST1 assay; format: cell-based
Outline: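 WST-1 viability in HepG2 cells (3 × 10⁴ per well) in DMEM with 1% FCS, after 48 h exposure to 1, 10, 30 and 100 μM compound. Controls were Revlotron 100 μM (positive) and zileuton 100 μM or DMEM/1% DMSO (negative). WST reagent was added for 45 min and absorbance read at 450/620 nm; untreated set as 100%. Three repeats in triplicate.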

[10] = biological target: T1, Bile acid receptor (Homo sapiens); assay: Agonist activity at FXR in human HepG2 cells assessed as induction of CYP7A1 mrNA expression at 0.1 uM by quantitative PCR method; format: cell-based; outline: as §1
[11] = biological target: T2, Peroxisome proliferator-activated receptor delta (Homo sapiens, UniProt Q03181); assay: Activity at GAL4-tagged PPARdelta (unknown origin) expressed in COS7 cells assessed as receptor transactivation by luciferase reporter gene assay; format: cell-based, COS-7
T2 sequence (Q03181 whole entry): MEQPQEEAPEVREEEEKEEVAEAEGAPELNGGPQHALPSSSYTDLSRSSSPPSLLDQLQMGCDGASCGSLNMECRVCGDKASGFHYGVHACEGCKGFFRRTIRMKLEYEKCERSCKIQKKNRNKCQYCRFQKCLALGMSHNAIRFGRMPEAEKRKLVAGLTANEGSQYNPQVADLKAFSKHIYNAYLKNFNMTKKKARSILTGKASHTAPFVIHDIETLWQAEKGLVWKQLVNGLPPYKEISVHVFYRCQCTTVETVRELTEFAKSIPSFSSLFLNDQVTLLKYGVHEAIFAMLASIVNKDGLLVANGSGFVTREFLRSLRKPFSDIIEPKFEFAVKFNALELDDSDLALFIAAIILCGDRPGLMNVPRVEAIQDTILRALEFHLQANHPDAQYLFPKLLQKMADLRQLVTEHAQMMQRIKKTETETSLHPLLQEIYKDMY
Outline: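 Each PPAR subtype was tested as a Gal4 fusion carrying the human hinge region and LBD (cDNA from human monocytes) in transiently transfected COS-7 cells (Lipofectamine LTX), with a pFR-Luc reporter and pRL-SV40 for normalization. Compound in 0.1% DMSO was added 5 h post-transfection and incubated overnight. Firefly/renilla RLU was scaled to 1 μM GW7647 (α), L165,041 (δ) or pioglitazone (γ).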

[12] = biological target: T1, Bile acid receptor (Homo sapiens); assay: Agonist activity at FXR in human HepG2 cells assessed as induction of IBABP mrNA expression at 10 uM by quantitative PCR method; format: cell-based
[13] = biological target: T1, Bile acid receptor (Homo sapiens); assay: Agonist activity at FXR in human HepG2 cells assessed as induction of IBABP mrNA expression at 0.1 uM by quantitative PCR method; format: cell-based
[14] = biological target: T1, Bile acid receptor (Homo sapiens); assay: Agonist activity at FXR in human HepG2 cells assessed as induction of IBABP mrNA expression at 3 uM by quantitative PCR method; format: cell-based
[15] = biological target: T1, Bile acid receptor (Homo sapiens); assay: Agonist activity at FXR in human HepG2 cells assessed as induction of BSEP mrNA expression at 0.1 uM by quantitative PCR method; format: cell-based; outline: as §1
[16] = biological target: T1, Bile acid receptor (Homo sapiens); assay: Agonist activity at FXR in human HepG2 cells assessed as induction of SHP mrNA expression at 1 uM by quantitative PCR method; format: cell-based; outline: as §1
Homo sapiens = organism: Homo sapiens; assay: Selectivity index, ratio of EC50 for GAL4-tagged PPARgamma (unknown origin) to EC50 for human FXR

With `COc1ccc(C(=O)Nc2cccc(C(=O)O)c2)c(NC(=O)c2ccc(C(C)(C)C)cc2)c1` the Activity [1] was 185%, the Activity [2] was 300% and the Activity (HeLa) was “>= 30 uM”. It also gave an Activity [3] of 239%, an Activity [4] of 234% and an Activity [5] of 59%. For the same compound, the Activity [6] was 55%, the Activity [7] was 214% and the Activity [8] was 149%. For the same compound, the Activity [9] was 151%, the Activity (HepG2) was “>= 30 uM” and the Activity [10] was 52%. The EC50 [11] was 3 µM, the Activity [12] was 144% and the Activity [13] was 188%. For the same compound, the Activity [14] was 168%, the Activity [15] was 294% and the Activity [16] was 181%. The Ratio EC50 (Homo sapiens) was 375.
